Data as given in ChEMBL document CHEMBL4261552, “4-Hydroxy-N-[3,5-bis(trifluoromethyl)phenyl]-1,2,5-thiadiazole-3-carboxamide: a novel inhibitor of the canonical NF-κB cascade” (Medchemcomm, 2017).
Active and inactive are the calls of the source. The calls are words filed in the database; no cut-off is given here.

What was measured:
Homo sapiens = organism: Homo sapiens; experiment: Inhibition of canonical NF-kB signaling pathway in human THP1 cells assessed as reduction in LPS-induced IkBalpha degradation preincubated for 60 mins followed by LPS addition measured after 30 mins by immunoblot analysis; assay type: cell-based
Method in brief: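 THP-1 cells in RPMI-1640 with 10% FBS. Cells exposed 60 min to compound, then 30 min to LPS 1 µg/mL. Lysates immunoblotted at 20 µg/lane for IκBα and β-actin, with ECL detection. Band signals normalized as % of control; apparent IC50 by non-linear regression; mean ± SD of three independent experiments.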

[1] = molecular target: T1, Inhibitor of nuclear factor kappa-B kinase subunit beta (Homo sapiens) (UniProt O14920); experiment: Inhibition of human IKKbeta at 100 uM using ERLLDDRHDSGLDSMKDEE as substrate after 60 mins in presence of ATP by ADP-Glo kinase assay relative to control
T1 sequence (whole entry): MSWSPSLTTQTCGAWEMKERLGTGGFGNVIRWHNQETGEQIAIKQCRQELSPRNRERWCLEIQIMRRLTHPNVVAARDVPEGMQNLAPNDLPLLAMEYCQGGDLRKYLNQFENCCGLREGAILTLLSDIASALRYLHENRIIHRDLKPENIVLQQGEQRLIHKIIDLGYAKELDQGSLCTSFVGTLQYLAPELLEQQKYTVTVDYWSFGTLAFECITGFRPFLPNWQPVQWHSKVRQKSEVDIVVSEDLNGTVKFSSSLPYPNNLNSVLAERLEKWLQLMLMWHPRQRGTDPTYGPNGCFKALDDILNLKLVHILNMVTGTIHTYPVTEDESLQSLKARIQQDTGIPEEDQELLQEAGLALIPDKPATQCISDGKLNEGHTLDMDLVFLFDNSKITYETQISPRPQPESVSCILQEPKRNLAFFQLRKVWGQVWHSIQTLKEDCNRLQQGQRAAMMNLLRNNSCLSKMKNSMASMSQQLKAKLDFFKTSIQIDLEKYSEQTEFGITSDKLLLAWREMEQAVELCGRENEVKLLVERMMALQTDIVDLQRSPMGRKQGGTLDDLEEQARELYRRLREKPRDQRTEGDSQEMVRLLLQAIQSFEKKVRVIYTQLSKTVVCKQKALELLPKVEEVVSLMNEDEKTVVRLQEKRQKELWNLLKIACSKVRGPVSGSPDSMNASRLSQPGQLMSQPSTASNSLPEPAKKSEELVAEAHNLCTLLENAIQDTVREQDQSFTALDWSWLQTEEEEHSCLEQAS

[2] = molecular target: Inhibitor of NF-kappa-B kinase (IKK) (Homo sapiens) (UniProt O14920+O15111+Q9Y6K9); experiment: Inhibition of IKKbeta/IKKalpha/NEMO complex immunoprecipated from TNFalpha-stimulated human Jurkat cells at 100 uM relative to control
[3] = molecular target: T1, Inhibitor of nuclear factor kappa-B kinase subunit beta (Homo sapiens); experiment: Induction of IKKbeta phosphorylation at S177/181 residues in TNFalpha-stimulated human Jurkat cells at 10 uM preincubated for 60 mins followed by TNFalpha-stimulation for 20 mins by immunoblot analysis; assay type: cell-based
Method in brief: (§1)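 Jurkat E6.1 cells in X-VIVO 15 with 10% FBS, passages 5–10, were pretreated 60 min with 10 µM compound (DMSO vehicle), then stimulated 20 min with TNFα 15 ng/mL. Lysates were made with protease and phosphatase inhibitors, 20 µg/lane was run on 12% SDS-PAGE, and IKKα/IKKβ phosphorylation was detected by immunoblot with ECL. Three independent experiments were run.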

[4] = molecular target: T2, Inhibitor of nuclear factor kappa-B kinase subunit alpha (Homo sapiens) (UniProt O15111); experiment: Induction of IKKalpha phosphorylation at S176/180 residues in TNFalpha-stimulated human Jurkat cells at 10 uM preincubated for 60 mins followed by TNFalpha-stimulation for 20 mins by immunoblot analysis; assay type: cell-based; method in brief: as §1
T2 sequence (whole entry): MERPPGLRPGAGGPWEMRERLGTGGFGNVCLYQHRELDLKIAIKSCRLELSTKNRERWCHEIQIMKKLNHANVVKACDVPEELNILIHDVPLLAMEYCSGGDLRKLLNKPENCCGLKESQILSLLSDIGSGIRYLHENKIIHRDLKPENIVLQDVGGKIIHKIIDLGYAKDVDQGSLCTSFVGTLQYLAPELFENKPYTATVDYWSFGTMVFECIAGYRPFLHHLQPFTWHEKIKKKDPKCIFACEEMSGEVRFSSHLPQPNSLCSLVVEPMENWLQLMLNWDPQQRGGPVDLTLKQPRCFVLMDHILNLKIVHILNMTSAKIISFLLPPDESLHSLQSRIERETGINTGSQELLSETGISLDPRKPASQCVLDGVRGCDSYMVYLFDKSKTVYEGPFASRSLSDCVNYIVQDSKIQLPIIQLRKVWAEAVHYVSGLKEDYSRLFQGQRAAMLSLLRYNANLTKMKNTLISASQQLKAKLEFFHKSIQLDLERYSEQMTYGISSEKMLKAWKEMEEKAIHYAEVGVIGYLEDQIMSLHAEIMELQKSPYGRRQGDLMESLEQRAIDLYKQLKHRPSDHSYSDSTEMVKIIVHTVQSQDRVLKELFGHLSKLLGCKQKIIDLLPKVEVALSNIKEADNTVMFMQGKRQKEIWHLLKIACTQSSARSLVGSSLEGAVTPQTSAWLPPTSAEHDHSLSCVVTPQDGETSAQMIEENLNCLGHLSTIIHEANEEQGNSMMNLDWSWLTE

| SMILES | inhibition (Homo sapiens) | inhibition [1] | inhibition [2] | Activity [3] | Activity [4] |
| --- | --- | --- | --- | --- | --- |
| O=C(Nc1cc(C(F)(F)F)cc(C(F)(F)F)c1)c1nsnc1O | Dose-dependent effect |  |  |  |  |
| O=C(Nc1cc(C(F)(F)F)cc(C(F)(F)F)c1)c1cc(Cl)ccc1O [IMD-0354] |  | 5.43% | 40% | Active | Active |
